Active and inactive are the calls of the source. No cut-off for these calls is given here.
What was measured:
[1] = test system: HeLa; test: Induction of apoptosis in human HeLa cells assessed as nuclear fragmentation after 24 hrs by AO/EB staining-based fluorescent microscopic analysis; type: functional, cell-based
Procedure, shortened: (§1)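 HeLa monolayers were grown in 24-well plates and exposed for 24 h at 0, 5, 10, 20 and 40 µM. Cells were stained 10 min with AO/EB dye mix (100 µg/mL each) and washed with PBS. Morphology was then viewed by fluorescence microscopy: chromatin condensation, nuclear fragmentation, and membrane integrity.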

[2] = test system: HeLa; test: Antiproliferative activity against human HeLa cells after 44 hrs by MTT assay; type: functional, cell-based
Procedure, shortened: (§2)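 HeLa, A549, SGC-7901 and MCF-7 cells seeded at 5 × 10^4 per well in DMEM at 37 °C, 5% CO2, incubated overnight. Cells were then treated at […], with 0.5% DMSO as control. MTT added for 4 h at 37 °C, formazan dissolved in DMSO, absorbance read at 570 nm. Inhibition % = (1 − Atreatment/Acontrol) × 100. Triplicate wells, each experiment repeated at least three times.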

[3] = test system: A549; test: Antiproliferative activity against human A549 cells after 44 hrs by MTT assay; type: functional, cell-based; conditions: for IC50: A549, 44 h; procedure, shortened: as §2
[4] = (§3) Antiproliferative activity against human SGC7901 cells after 44 hrs by MTT assay; type: functional, cell-based; conditions: SGC-7901, 44 h; procedure, shortened: as §2
[5] = test system: SGC-7901; test: as §3; type: functional, cell-based; procedure, shortened: as §2
[6] = test system: MCF7; test: Antiproliferative activity against human MCF7 cells after 44 hrs by MTT assay; type: functional, cell-based; conditions: for IC50: MCF7, 44 h; procedure, shortened: as §2
[7] = test system: HeLa; test: Induction of apoptosis in human HeLa cells assessed as chromatin condensation after 24 hrs by AO/EB staining-based fluorescent microscopic analysis; type: functional, cell-based; procedure, shortened: as §1
[8] = species on record: Homo sapiens; test: Binding affinity to HTG21 G-quadruplex DNA assessed as transition temperature using K+ buffer at 1:1 compound to DNA ratio by CD spectrometric analysis (reference value: 64.6 degC)
Procedure, shortened: (§4)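 CD melting of HTG21 at 5 µM with ligand at 5 µM (1:1). Buffer was Tris–HCl 10 mM, pH 7.4, containing KCl or NaCl. Signal was monitored at 295 nm and curves were normalized to obtain the melting temperature. HTG21 was pre-annealed at 95 °C for 5 min, cooled slowly, and held at 4 °C overnight.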

[9] = species on record: Homo sapiens; test: Binding affinity to HTG21 G-quadruplex DNA assessed as hypochromicity by electronic absorption spectroscopic analysis
Procedure, shortened: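 Absorption titration with ligand fixed at […] and HTG21 added at […], in Tris–HCl 10 mM, pH 7.4, containing KCl or NaCl. HTG21 was annealed at 95 °C for 5 min, cooled slowly, and held at 4 °C overnight. Absorbance decrease was followed. Binding constant was taken from a plot of [DNA]/(εa−εf) versus [DNA].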

[10] = test system: Calf thymus DNA; test: Binding affinity to calf thymus DNA assessed as hypochromicity by electronic absorption spectroscopic analysis; type: nucleic-acid assay; conditions: Bos taurus
[11] = species on record: Homo sapiens; test: Binding affinity to HTG21 G-quadruplex DNA at 5 uM by fluorescence emission spectroscopic analysis
Procedure, shortened: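 Fluorescence emission titration with ligand fixed at […] and annealed HTG21 varied up to […]. Buffer was Tris–HCl 10 mM, pH 7.4, containing KCl or NaCl. Quenching was plotted as F0/F versus [HTG21]/[compound] and fitted.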

[12] = test system: Calf thymus DNA; test: Binding affinity to calf thymus DNA at 5 uM by fluorescence emission spectroscopic analysis; type: nucleic-acid assay; conditions: Bos taurus
[13] = species on record: Homo sapiens; test: Binding affinity to HT6 G-quadruplex DNA at 0.5 to 1 compound to DNA ratio by NMR spectroscopic analysis
Procedure, shortened: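 1H NMR at 25 °C on d(TTAGGG) 0.2 mM in 90% H2O/10% D2O with 150 mM KCl and 25 mM potassium phosphate, pH 7.0. Compound/quadruplex ratios were 0, 0.5 and 1. Watergate water suppression was used, and imino proton signals were monitored. Oligonucleotide was HPLC-purified.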

[14] = species on record: Homo sapiens; test: Stabilization of HTG21 G-quadruplex DNA at 2.5 to 15 uM by PCR-stop assay
Procedure, shortened: (§5)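 PCR-stop on forward primer HTG21 or mutant HTG21mu with reverse primer RevHTG21, each primer 0.4 µM. Mixes contained 0.2 mM dNTP and 1.5 U Taq in 1× Thermopol buffer (20 mM Tris–HCl, 10 mM KCl, 10 mM (NH4)2SO4, 2 mM MgSO4, 0.1% Triton X-100, pH 8.8). Ligand was tested at 0–15 µM. Products were resolved by electrophoresis and imaged under UV.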

[15] = species on record: Homo sapiens; test: Stabilization of HTG21mu G-quadruplex DNA at 15 uM by PCR-stop assay; procedure, shortened: as §5
[16] = species on record: Homo sapiens; test: Binding affinity to HTG21 G-quadruplex DNA assessed as transition temperature using Na+ buffer at 1:1 compound to DNA ratio by CD spectrometric analysis (reference value: 55.1 degC); procedure, shortened: as §4
[17] = test system: HeLa; test: Induction of apoptosis in human HeLa cells assessed as early apoptotic cells at 40 uM after 24 hrs by annexin V-FITC/propidium iodide staining-based flow cytometric analysis (reference value: 0.11%); type: functional
Procedure, shortened: (§6)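 HeLa cells were seeded at 3 × 10^5 per well in DMEM at 37 °C, 5% CO2, and treated with 0, 10, 20 or 40 µM for 24 h. Cells were trypsinized, washed in cold PBS, resuspended in binding buffer, and stained with Annexin V-FITC plus PI for 20 min in the dark. Flow cytometry quadrants defined early (Annexin+/PI−) and late (Annexin+/PI+) apoptotic cells.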

[18] = test system: HeLa; test: Induction of apoptosis in human HeLa cells assessed as increase in apoptotic ratio after 24 hrs by annexin V-FITC/propidium iodide staining-based flow cytometric analysis; type: functional, cell-based; procedure, shortened: as §6
[19] = test system: HeLa; test: Induction of apoptosis in human HeLa cells assessed as late apoptotic cells at 40 uM after 24 hrs by annexin V-FITC/propidium iodide staining-based flow cytometric analysis (reference value: 0.36%); type: functional; procedure, shortened: as §6
[20] = test system: HeLa; test: Induction of apoptosis in human HeLa cells assessed as early apoptotic cells at 20 uM after 24 hrs by annexin V-FITC/propidium iodide staining-based flow cytometric analysis (reference value: 0.11%); type: functional; procedure, shortened: as §6
[21] = test system: HeLa; test: Induction of apoptosis in human HeLa cells assessed as late apoptotic cells at 20 uM after 24 hrs by annexin V-FITC/propidium iodide staining-based flow cytometric analysis (reference value: 0.36%); type: functional; procedure, shortened: as §6
[22] = test system: HeLa; test: Induction of apoptosis in human HeLa cells assessed as early apoptotic cells at 10 uM after 24 hrs by annexin V-FITC/propidium iodide staining-based flow cytometric analysis (reference value: 0.11%); type: functional; procedure, shortened: as §6
[23] = test system: HeLa; test: Induction of apoptosis in human HeLa cells assessed as late apoptotic cells at 10 uM after 24 hrs by annexin V-FITC/propidium iodide staining-based flow cytometric analysis (reference value: 0.36%); type: functional; procedure, shortened: as §6

In the case of `CCN(CC)CC(=O)Nc1ccc2oc3ccc(NC(=O)CN(CC)CC)cc3c(=O)c2c1`, the Activity [1] is reported as “Dose-dependent effect”, the Activity [2] is reported as “Dose-dependent effect” and the IC50 [2] is reported as 20.4 µM. For the same molecule, the Activity [3] was “Dose-dependent effect”, the IC50 [3] was 19.9 µM and the IC50 [4] was 32.2 µM. The Activity [5] was “Dose-dependent effect”, the Activity [6] was “Dose-dependent effect” and the IC50 [6] was 26.6 µM. The Activity [7] was “Dose-dependent effect”.
With `CN(C)CC(=O)Nc1ccc2oc3ccc(NC(=O)CN(C)C)cc3c(=O)c2c1` the Activity [1] was “Dose-dependent effect”, the T [8] was 70.3 °C and the Kb [9] was 2.89 ×10⁴ /M. For the same molecule, the Kb [10] was 0.46 ×10⁴ /M, the Activity [11] was “Active” and the Activity [12] was “inactive”. The Activity [13] was “Active”, the Activity [14] was “Active” and the Activity [15] was “inactive”. For the same molecule, the T [16] was 60.8 °C, the Activity [17] was 32.07% and the Activity [18] was “Dose-dependent effect”. For the same molecule, the Activity [19] was 60.78%, the Activity [20] was 22.69% and the Activity [21] was 18.24%. For the same molecule, the Activity [22] was 12.36%, the Activity [23] was 9.45% and the Activity [2] was “Dose-dependent effect”. The IC50 [2] was 13.2 µM, the Activity [3] was “Dose-dependent effect” and the IC50 [3] was 18.7 µM. The IC50 [4] was 17.3 µM, the Activity [5] was “Dose-dependent effect” and the Activity [6] was “Dose-dependent effect”. The IC50 [6] was 23 µM and the Activity [7] was “Dose-dependent effect”.
With `O=C(CN1CCCC1)Nc1ccc2oc3ccc(NC(=O)CN4CCCC4)cc3c(=O)c2c1` the Activity [1] was “Dose-dependent effect”, the Activity [2] was “Dose-dependent effect” and the IC50 [2] was 48.2 µM. The Activity [3] was “Dose-dependent effect”, the IC50 [3] was 21.5 µM and the IC50 [4] was 35.9 µM. For the same molecule, the Activity [5] was “Dose-dependent effect”, the Activity [6] was “Dose-dependent effect” and the IC50 [6] was 34.9 µM. For the same molecule, the Activity [7] was “Dose-dependent effect”.
For `O=C(CN1CCCCC1)Nc1ccc2oc3ccc(NC(=O)CN4CCCCC4)cc3c(=O)c2c1`, the Activity [1] was “Dose-dependent effect”, the Activity [2] was “Dose-dependent effect” and the IC50 [2] was over 100 µM. For the same molecule, the Activity [3] was “Dose-dependent effect”, the IC50 [3] was over 100 µM and the IC50 [4] was 86.7 µM. The Activity [5] was “Dose-dependent effect”, the Activity [6] was “Dose-dependent effect” and the IC50 [6] was 83.9 µM. The Activity [7] was “Dose-dependent effect”.
With `O=C(CN1CCOCC1)Nc1ccc2oc3ccc(NC(=O)CN4CCOCC4)cc3c(=O)c2c1` the Activity [1] was “Dose-dependent effect”, the Activity [2] was “Dose-dependent effect” and the IC50 [2] was over 100 µM. The Activity [3] was “Dose-dependent effect”, the IC50 [3] was 80.5 µM and the IC50 [4] was 84.9 µM. The Activity [5] was “Dose-dependent effect”, the Activity [6] was “Dose-dependent effect” and the IC50 [6] was over 100 µM. The Activity [7] was “Dose-dependent effect”.

Source: ChEMBL document CHEMBL3745598, “Synthesis and biological evaluation of disubstituted amidoxanthones as potential telomeric G-quadruplex DNA-binding and apoptosis-inducing agents” (Bioorg Med Chem, 2016)
